Measurements published in ChEMBL document CHEMBL5647697, “Akt inhibition synergizes with polycomb repressive complex 2 inhibition in the treatment of multiple myeloma” (2019).
The source made the active and inactive calls. No cut-off for these calls is given here.

Experiments:
NCI-H929 [1] = test: Downregulation of E2F2 mRNA expression in human NCI-H929 cells incubated at 0.3 to 3 micromol/L for 24 hrs by qRT-PCR analysis; assay type: functional, cell-based; conditions: dose 0.3-3 µmol/L
In short: (§1)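 MM.1S and H929 cells given TAS-117 at the indicated doses for 24 h. mRNA measured by RT-qPCR, fold change after normalization to GAPDH; SD of triplicates; significance versus untreated control.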

OPM-2/BTZ [2] = test: Downregulation of EZH2 protein expression in human OPM-2/BTZ cells at 0.3 to 5 micromol/L for 6 to 48 hrs by Western blot analysis; assay type: functional, cell-based; conditions: dose 0.3-5 µmol/L, time 6-48 hrs
NCI-H929 [3] = test: Upregulation of FOXO4 […] expression in human NCI-H929 cells assessed as enhanced nuclear accumulation at 1 micromol/L after 24 hrs by immunofluorescence staining; assay type: functional, cell-based; conditions: dose 1.0 µmol/L
NCI-H929 [4] = test: Upregulation of FOXO3 […] expression in human NCI-H929 cells assessed as enhanced nuclear accumulation at 1 micromol/L after 24 hrs by immunofluorescence staining; assay type: functional, cell-based; conditions: dose 1.0 µmol/L
OPM-2/BTZ [5] = test: Synergistic activity against human OPM-2/BTZ cells assessed as combination index preincubated in presence of 1.25 uM UNC1999 for 72 hrs followed by compound addition at 0.5 uM incubated for 48 hrs by MTT assay; assay type: functional
NCI-H929 [6] = test: Induction of apoptosis in human NCI-H929 cells assessed as early apoptotic cells preincubated in presence of 5 micromol/L UNC1999 for 48 hrs followed by compound addition at 2 micromol/L incubated for 12 hrs by annexin V/PI staining based flow cytometry (reference value: 0.37%); assay type: functional; conditions: dose 2 µmol/L, at 2 µM
[7] = biological target: Serine/threonine-protein kinase AKT (Homo sapiens) (UniProt P31751+Q9Y243+P31749); test: Inhibition of Akt phosphorylation in human OPM-2/BTZ cells after 48 hrs at 0.3 to 2 micromol/L for 48 hrs by Western blot analysis; assay type: cell-based; conditions: dose 0.3-2 µmol/L
OPM-2/BTZ [8] = test: Downregulation of E2F1 mRNA expression in human OPM-2/BTZ cells incubated at 0.3 to 3 micromol/L for 48 hrs by qRT-PCR analysis; assay type: functional, cell-based; conditions: dose 0.3-3 µmol/L
NCI-H929 [9] = test: Synergistic activity against human NCI-H929 cells assessed as combination index […] at 0.5 uM incubated for 48 hrs by […]; assay type: functional
In short: (§2)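 Cells were exposed to the EZH2/EZH1 inhibitor (UNC1999 or GSK126) for 72 h in total, with the Akt inhibitor added for the last 48 h. Viability was read by MTS assay relative to untreated control cells, in triplicate. The combination index for each dose pair came from isobologram analysis.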

NCI-H929 [10] = test: Downregulation of EZH2 mRNA expression in human NCI-H929 cells at 0.3 to 3 micromol/L after 24 hrs by qRT-PCR analysis; assay type: functional, cell-based; conditions: dose 0.3-3 µmol/L; in short: as §1
OPM-2 [11] = test: Synergistic activity against human OPM-2 cells assessed as combination index preincubated in presence of 1.25 uM GSK126 for 72 hrs followed by compound addition at 1.25 uM incubated for 48 hrs by MTT assay; assay type: functional
MM1.S [12] = test: Upregulation of EZH1 mRNA expression in human MM1.S cells transduced with EZH1 at 0.3 micromol/L after 24 hrs by qRT-PCR analysis relative to control; assay type: functional, cell-based; conditions: dose 0.3 µmol/L
In short: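 MM.1S cells were transduced with lentiviral shRNA against EZH1 or luciferase (shLuc control). Cells were then given graded TAS-117 for 24 h. EZH1 mRNA was measured by qRT-PCR and normalized to GAPDH.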

OPM-2 [13] = test: Synergistic activity against human OPM-2 cells assessed as combination index preincubated in presence of 1.25 uM UNC1999 for 72 hrs followed by compound addition at 2.5 uM incubated for 48 hrs by MTT assay; assay type: functional
NCI-H929 [14] = test: Induction of apoptosis in human NCI-H929 cells assessed as necrotic cells at 2 micromol/L incubated for 12 hrs by annexin V/PI staining based flow cytometry (reference value: 2.61%); assay type: functional; conditions: dose 2 µmol/L, at 2 µM
OPM-2/BTZ [15] = test: Synergistic activity against human OPM-2/BTZ cells assessed as combination index preincubated in presence of 1.25 uM GSK126 for 72 hrs followed by compound addition at 1 uM incubated for 48 hrs by MTT assay; assay type: functional
OPM-2/BTZ [16] = test: Synergistic activity against human OPM-2/BTZ cells assessed as combination index preincubated in presence of 2.5 uM UNC1999 for 72 hrs followed by compound addition at 2 uM incubated for 48 hrs by MTT assay; assay type: functional
MM1.S [17] = test: Cytotoxicity against human MM1.S cells assessed as reduction in cell viability at 0.3125 to 10 micromol/L after 48 hrs by MTS assay; assay type: functional, cell-based; conditions: dose 0.3125-10 µmol/L
In short: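 Seven myeloma lines (MM.1S, H929, OPM2/BTZ among them) exposed to TAS-117 at increasing concentrations up to 10 μmol/L for 48 h. Viability read by MTS against an untreated control; mean ± SD of triplicates.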

NCI-H929 [18] = test: Induction of apoptosis in human NCI-H929 cells assessed as live cells at 2 micromol/L incubated for 12 hrs by annexin V/PI staining based flow cytometry (reference value: 95.6%); assay type: functional; conditions: dose 2 µmol/L, at 2 µM
NCI-H929 [19] = test: Induction of apoptosis in human NCI-H929 cells assessed as early apoptotic cells at 2 micromol/L incubated for 12 hrs by annexin V/PI staining based flow cytometry (reference value: 0.37%); assay type: functional; conditions: dose 2 µmol/L, at 2 µM
MM1.S [20] = test: Upregulation of CDKN1B mRNA expression in human MM1.S cells at 1 micromol/L after 24 hrs by qRT-PCR analysis; assay type: functional, cell-based; conditions: dose 1.0 µmol/L
MM1.S [21] = test: Downregulation of E2F1 protein expression in human MM1.S cells incubated at 0.3 to 3 micromol/L for 48 hrs by Western blot analysis; assay type: functional, cell-based; conditions: dose 0.3-3 µmol/L
In short: (§3)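 MM.1S and H929 cells given TAS-117 at the indicated doses for 48 h. Protein levels assessed by immunoblot.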

MM1.S [22] = test: Downregulation of E2F2 mRNA expression in human MM1.S cells incubated at 0.3 to 3 micromol/L for 24 hrs by qRT-PCR analysis; assay type: functional, cell-based; conditions: dose 0.3-3 µmol/L; in short: as §1
MM1.S [23] = test: Downregulation of H3K27me3 levels in human MM1.S cells […] at 0.3 micromol/L after 48 hrs by Western blot analysis relative to control; assay type: functional, cell-based; conditions: dose 0.3 µmol/L
In short: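 MM.1S cells transduced with lentiviral shRNA against EZH1 or luciferase, then treated with TAS-117 at the indicated doses for 48 h. H3K27me3 immunoblot with H3 as loading control.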

OPM-2 [24] = test: Effects on EZH2 mRNA expression in human OPM-2 cells at 3 micromol/L incubated for last 24 hrs by qRT-PCR analysis; assay type: functional, cell-based; conditions: dose 3.0 µmol/L
NCI-H929 [25] = test: Downregulation of E2F1 protein expression in human NCI-H929 cells incubated at 0.3 to 3 micromol/L for 48 hrs by Western blot analysis; assay type: functional, cell-based; conditions: dose 0.3-3 µmol/L; in short: as §3
OPM-2 [26] = test: Synergistic activity against human OPM-2 cells assessed as combination index preincubated in presence of 5 uM UNC1999 for 72 hrs followed by compound addition at 5 uM incubated for 48 hrs by MTS assay
NCI-H929 [27] = test: Synergistic activity against human NCI-H929 cells assessed as combination index […] compound addition at 0.125 uM incubated for 48 hrs by MTT assay; assay type: functional; in short: as §2

Sequence of Serine/threonine-protein kinase AKT (Homo sapiens) (P31749 whole entry, looked up): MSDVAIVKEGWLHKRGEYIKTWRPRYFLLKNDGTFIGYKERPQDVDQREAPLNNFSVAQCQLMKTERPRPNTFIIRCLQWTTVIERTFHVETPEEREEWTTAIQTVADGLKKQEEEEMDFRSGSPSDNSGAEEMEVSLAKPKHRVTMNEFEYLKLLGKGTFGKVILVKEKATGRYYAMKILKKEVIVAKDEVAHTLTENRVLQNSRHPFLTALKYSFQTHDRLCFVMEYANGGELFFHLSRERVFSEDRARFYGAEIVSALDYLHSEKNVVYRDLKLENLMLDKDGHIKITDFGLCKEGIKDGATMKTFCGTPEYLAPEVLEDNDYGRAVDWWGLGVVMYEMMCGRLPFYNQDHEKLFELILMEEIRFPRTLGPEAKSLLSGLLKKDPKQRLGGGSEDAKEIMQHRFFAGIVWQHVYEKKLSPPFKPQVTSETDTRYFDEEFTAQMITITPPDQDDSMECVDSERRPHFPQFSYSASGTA
Sequence of Serine/threonine-protein kinase AKT (Homo sapiens) (P31751 whole entry, looked up): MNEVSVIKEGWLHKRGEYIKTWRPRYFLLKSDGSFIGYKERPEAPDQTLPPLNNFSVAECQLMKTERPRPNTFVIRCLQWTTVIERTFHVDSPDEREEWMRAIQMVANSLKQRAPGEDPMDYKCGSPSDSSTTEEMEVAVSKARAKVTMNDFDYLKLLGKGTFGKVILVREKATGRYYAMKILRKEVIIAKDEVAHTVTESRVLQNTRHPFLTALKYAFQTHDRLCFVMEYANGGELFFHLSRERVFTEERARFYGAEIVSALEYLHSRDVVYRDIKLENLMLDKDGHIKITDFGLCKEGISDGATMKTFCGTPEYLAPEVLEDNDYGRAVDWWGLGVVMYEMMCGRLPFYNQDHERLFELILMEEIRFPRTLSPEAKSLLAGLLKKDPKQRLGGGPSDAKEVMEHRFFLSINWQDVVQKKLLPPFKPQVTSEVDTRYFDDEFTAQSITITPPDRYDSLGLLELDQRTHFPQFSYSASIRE
Sequence of Serine/threonine-protein kinase AKT (Homo sapiens) (Q9Y243 whole entry, looked up): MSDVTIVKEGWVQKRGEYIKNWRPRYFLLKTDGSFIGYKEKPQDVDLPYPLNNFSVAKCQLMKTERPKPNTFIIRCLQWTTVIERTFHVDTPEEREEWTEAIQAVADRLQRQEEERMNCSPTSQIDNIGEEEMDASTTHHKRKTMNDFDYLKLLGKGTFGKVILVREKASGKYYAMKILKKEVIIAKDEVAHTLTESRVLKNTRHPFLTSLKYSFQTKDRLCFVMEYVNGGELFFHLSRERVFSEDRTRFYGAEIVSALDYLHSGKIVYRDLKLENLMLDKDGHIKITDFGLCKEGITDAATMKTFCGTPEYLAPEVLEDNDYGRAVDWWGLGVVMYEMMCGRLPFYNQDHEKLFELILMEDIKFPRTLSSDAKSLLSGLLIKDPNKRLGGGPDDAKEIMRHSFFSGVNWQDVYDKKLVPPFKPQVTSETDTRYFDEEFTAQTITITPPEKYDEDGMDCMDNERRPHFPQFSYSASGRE

## C[C@]1(O)C[C@@](N)(c2ccc(-c3nc4n(c3-c3ccccc3)COc3ccncc3-4)cc2)C1 [PIFUSERTIB]
NCI-H929 [1]
  Activity: Active
OPM-2/BTZ [2]
  Activity: Active
NCI-H929 [3]
  Activity: Active
NCI-H929 [4]
  Activity: Active
OPM-2/BTZ [5]
  CI: 0.74
NCI-H929 [6]
  Activity: 16.1%
[7]
  inhibition: Active
OPM-2/BTZ [8]
  Activity: Active
NCI-H929 [9]
  CI: 1.046
NCI-H929 [10]
  Activity: Active
OPM-2 [11]
  CI: 1.29
MM1.S [12]
  Activity: Active
OPM-2 [13]
  CI: 1.51
NCI-H929 [14]
  Activity: 0.35%
OPM-2/BTZ [15]
  CI: 0.923
OPM-2/BTZ [16]
  CI: 0.483
MM1.S [17]
  Activity: Active
NCI-H929 [18]
  Activity: 91.7%
NCI-H929 [19]
  Activity: 4.49%
MM1.S [20]
  Activity: Active
MM1.S [21]
  Activity: Active
MM1.S [22]
  Activity: Active
MM1.S [23]
  Activity: Active
OPM-2 [24]
  Activity: inactive
NCI-H929 [25]
  Activity: Active
OPM-2 [26]
  CI: 6.32
NCI-H929 [27]
  CI: 0.858
